Assay results reported in ChEMBL document CHEMBL1137127 (Bioorg Med Chem Lett, 2004).

Experiments:
[1] = target: Metabotropic glutamate receptor 5 (Homo sapiens, UniProt P41594); assay: In vitro potency against human recombinant mGlu5 receptor was determined by [Ca2+] flux assay using glutamate as agonist; assay type: functional
Summary of the method: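 Ltk cells stably expressing human recombinant mGlu5; automated assay of cytosolic Ca²⁺ changes by fura-2 fluorescence; IC50 from antagonist response. Mean with a spread value and n in parentheses.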

[2] = logD value was determined; assay type: physicochemical; settings: octanol/water
[3] = target: Metabotropic glutamate receptor 5 (Rattus norvegicus, UniProt P31424); assay: Displacement by compound of [3H]3-methoxy-5-(pyridin-2-ylethynyl)pyridine from rat cortical membranes; assay type: cell membranes, Membrane
Chain of Metabotropic glutamate receptor 5 (Rattus norvegicus, UniProt P31424) (P31424 whole entry): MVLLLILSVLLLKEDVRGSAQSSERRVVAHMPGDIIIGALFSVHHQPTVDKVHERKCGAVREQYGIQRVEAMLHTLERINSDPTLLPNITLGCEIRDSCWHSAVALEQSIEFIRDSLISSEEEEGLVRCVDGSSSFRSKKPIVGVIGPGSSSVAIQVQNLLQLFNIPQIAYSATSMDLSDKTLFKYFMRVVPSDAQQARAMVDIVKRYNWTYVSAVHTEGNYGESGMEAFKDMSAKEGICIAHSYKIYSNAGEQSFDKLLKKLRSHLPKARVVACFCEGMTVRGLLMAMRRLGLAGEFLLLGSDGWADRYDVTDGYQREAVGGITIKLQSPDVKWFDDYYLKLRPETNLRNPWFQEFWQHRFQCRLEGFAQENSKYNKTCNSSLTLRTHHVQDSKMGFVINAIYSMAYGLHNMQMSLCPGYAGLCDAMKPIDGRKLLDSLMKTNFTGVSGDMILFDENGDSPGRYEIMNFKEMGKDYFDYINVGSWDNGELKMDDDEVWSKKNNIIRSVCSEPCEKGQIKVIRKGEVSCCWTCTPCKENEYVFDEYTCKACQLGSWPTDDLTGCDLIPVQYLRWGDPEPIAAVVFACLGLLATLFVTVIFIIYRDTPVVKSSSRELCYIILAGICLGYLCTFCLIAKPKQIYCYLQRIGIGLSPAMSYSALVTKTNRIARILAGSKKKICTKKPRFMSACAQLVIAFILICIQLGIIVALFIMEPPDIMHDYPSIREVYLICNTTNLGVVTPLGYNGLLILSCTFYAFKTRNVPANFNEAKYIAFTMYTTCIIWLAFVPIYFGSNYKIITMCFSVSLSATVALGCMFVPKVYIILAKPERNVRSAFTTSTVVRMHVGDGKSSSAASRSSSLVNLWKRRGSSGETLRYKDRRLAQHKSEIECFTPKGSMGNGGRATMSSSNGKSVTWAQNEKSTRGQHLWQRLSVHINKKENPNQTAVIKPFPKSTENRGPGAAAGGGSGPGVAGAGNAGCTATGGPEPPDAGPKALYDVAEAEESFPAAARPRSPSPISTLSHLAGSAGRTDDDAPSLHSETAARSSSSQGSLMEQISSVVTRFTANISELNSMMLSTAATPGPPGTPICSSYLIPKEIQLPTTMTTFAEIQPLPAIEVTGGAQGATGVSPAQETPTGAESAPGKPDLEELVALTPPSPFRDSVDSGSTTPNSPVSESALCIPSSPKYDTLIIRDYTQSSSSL
Summary of the method: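 Native rat mGlu5 binding: rat cortical membranes, displacement of [³H]-3-methoxy-5-(pyridin-2-ylethynyl)pyridine by test compound; Ki derived.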

[4] = Maximum plasma concentration of compound after p.o. administration; assay type: ADME, organism-based; design: route oral; settings: rat, po
Summary of the method: (§1)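 Rat pharmacokinetics with two dosing regimens. In one, iv at 2 mg/kg with po at 10 mg/kg. In the other, iv at 1 mg/kg with po at 2 mg/kg. Bioavailability, clearance, half-life and Cmax come from plasma after each route.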

[5] = Half-life of compound after i.v. administration; assay type: ADME, organism-based; settings: rat, in vivo, iv; summary of the method: as §1
[6] = Plasma clearance of compound upon i.v. administration at 1 mg/kg; assay type: ADME, organism-based; design: dose 1 mg/kg, route intravenous; settings: rat, iv, read-out: Clp; summary of the method: as §1
[7] = Plasma clearance of compound upon p.o. administration at 2 mg/kg; assay type: ADME, organism-based; design: dose 2 mg/kg, route oral; settings: rat, po, read-out: Clp; summary of the method: as §1
[8] = Bioavailability of compound was determined upon i.v. administration at 1 mg/kg in rat; assay type: ADME, organism-based; settings: in vivo, iv; summary of the method: as §1
[9] = Bioavailability of compound was determined upon p.o. administration at 2 mg/kg in rat; assay type: ADME, organism-based; settings: in vivo, po; summary of the method: as §1
[10] = Plasma clearance of compound upon i.v. administration at 2 mg/kg; assay type: ADME, organism-based; design: dose 2 mg/kg, route intravenous; settings: rat, iv, read-out: Clp; summary of the method: as §1
[11] = Plasma clearance of compound upon p.o. administration at 10 mg/kg; assay type: ADME, organism-based; design: dose 10 mg/kg, route oral; settings: rat, po, read-out: Clp; summary of the method: as §1
[12] = Bioavailability in rat (dose 2 mg/kg i.v.); assay type: ADME, organism-based; settings: in vivo, iv; summary of the method: as §1
[13] = Bioavailability in rat (dose 10 mg/kg p.o.); assay type: ADME, organism-based; settings: in vivo, po; summary of the method: as §1

Chain of Metabotropic glutamate receptor 5 (Homo sapiens, UniProt P41594) (P41594 whole entry): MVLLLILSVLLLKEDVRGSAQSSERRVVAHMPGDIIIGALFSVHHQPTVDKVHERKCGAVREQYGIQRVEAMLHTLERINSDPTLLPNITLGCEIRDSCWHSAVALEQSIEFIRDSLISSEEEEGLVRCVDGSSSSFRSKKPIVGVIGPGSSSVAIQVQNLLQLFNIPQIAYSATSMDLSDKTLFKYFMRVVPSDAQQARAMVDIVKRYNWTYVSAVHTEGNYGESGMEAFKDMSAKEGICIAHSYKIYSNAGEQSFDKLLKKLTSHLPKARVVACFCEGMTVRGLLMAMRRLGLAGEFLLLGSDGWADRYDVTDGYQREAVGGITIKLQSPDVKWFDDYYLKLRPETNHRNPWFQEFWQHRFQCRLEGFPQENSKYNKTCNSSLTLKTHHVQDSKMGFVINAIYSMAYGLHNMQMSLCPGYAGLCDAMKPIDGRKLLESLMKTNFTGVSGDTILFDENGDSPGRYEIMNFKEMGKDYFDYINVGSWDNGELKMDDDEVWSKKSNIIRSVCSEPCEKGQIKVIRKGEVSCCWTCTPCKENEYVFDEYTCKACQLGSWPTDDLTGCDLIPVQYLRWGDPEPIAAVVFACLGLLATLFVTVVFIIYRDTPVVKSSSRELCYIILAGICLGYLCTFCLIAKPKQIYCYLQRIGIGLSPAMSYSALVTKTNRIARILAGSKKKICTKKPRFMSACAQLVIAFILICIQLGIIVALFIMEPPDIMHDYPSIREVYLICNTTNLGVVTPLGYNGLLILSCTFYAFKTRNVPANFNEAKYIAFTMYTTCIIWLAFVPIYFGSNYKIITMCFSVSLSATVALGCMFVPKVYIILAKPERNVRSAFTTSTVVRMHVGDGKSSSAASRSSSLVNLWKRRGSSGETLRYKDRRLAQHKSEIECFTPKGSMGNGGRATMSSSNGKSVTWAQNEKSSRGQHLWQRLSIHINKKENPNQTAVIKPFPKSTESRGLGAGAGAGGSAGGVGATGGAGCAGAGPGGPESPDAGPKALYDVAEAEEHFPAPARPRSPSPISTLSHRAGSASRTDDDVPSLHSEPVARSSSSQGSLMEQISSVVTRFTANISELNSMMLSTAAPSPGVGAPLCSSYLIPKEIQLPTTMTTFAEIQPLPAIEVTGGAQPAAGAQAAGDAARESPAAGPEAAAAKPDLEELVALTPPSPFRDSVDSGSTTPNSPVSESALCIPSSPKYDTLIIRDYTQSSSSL

Structure (SMILES) | IC50 [1] [nM] | logD [2] | Ki [3] [nM] | also measured
Cc1nc(C#Cc2ccc(-c3ccncc3)nc2)cs1 | 29 | 2.9 | 21 | –
Cc1cccc(C#Cc2csc(C)n2)c1 | – | 3.9 | – | –
Cc1nc(C#Cc2cncc(-c3ccccn3)c2)cs1 | 22 | 2.8 | 28 | –
Cc1nc(C#Cc2ccccc2-c2ccccc2)cs1 | 423 | – | 145 | –
Cc1nc(C#Cc2cncc(-c3cccnc3)c2)cs1 | 3 | 2.4 | 1 | Cmax [4]: 800 nM; half-life [5]: 1.6 h; clearance [6]: 29 mL/min/kg; CL/F [7]: 29 mL/min/kg; bioavailability [8]: 26%; bioavailability [9]: 26%
Cc1nc(C#Cc2ccc(-c3ccccc3)nc2)cs1 | – | 3.9 | – | –
Cc1nc(C#Cc2cccnc2)cs1 | – | – | – | clearance [10]: 28 mL/min/kg; Cmax [4]: 2000 nM; half-life [5]: 8.3 h; CL/F [11]: 28 mL/min/kg; bioavailability [12]: 16%; bioavailability [13]: 16%
Cc1nc(C#Cc2ccncc2)cs1 | 127 | – | 218 | –
Cc1nc(C#Cc2ccc(-c3ccccn3)nc2)cs1 | 4 | 3.7 | 16 | –
Cc1nc(C#Cc2cccc(-c3ccccc3)c2)cs1 | – | 4.1 | – | –
Cc1nc(C#Cc2ccccc2)cs1 | 4 | – | 9 | –
Cc1nc(C#Cc2ccccn2)cs1 | – | – | 54 | –

Further lines, with some results ahead:

IC50 [1] [nM] | logD [2] | Ki [3] [nM] | Structure (SMILES) | also measured
15 | 3.8 | 51 | Cc1nc(C#Cc2ccccc2C)cs1 | –
18 | 2.6 | 15 | Cc1nc(C#Cc2cncc(-c3ccncc3)c2)cs1 | –
22 | 5 | 43 | Cc1nc(C#Cc2ccc(-c3ccccc3)cc2)cs1 | –
2 | 4.1 | 40 | Cc1nc(C#Cc2cncc(-c3ccccc3)c2)cs1 | –
845 | 3.9 | 638 | Cc1ccc(C#Cc2csc(C)n2)cc1 | –
– | 3.1 | – | Cc1nc(C#Cc2ccc(-c3cccnc3)nc2)cs1 | clearance [10]: 15 mL/min/kg; Cmax [4]: 6500 nM; half-life [5]: 0.8 h; CL/F [11]: 15 mL/min/kg; bioavailability [12]: 100%; bioavailability [13]: 100%
